# Test results as given in ChEMBL document CHEMBL1155054, “Synthesis, biological evaluation and molecular modelling of N-heterocyclic dipeptide aldehydes as selective calpain inhibitors” (Bioorg Med Chem, 2008).
# Activity calls are given as the source filed them. The calls are words filed in the database; no cut-off is given here. Residues, ends and D or L forms follow the SMILES beside them. *: point of attachment. Cbz = O=C(OCc1ccccc1)*
# Legend:
# [1] = Inhibition of ovine CAPN2; set-up: species or system Ovis aries
# How it was run: (§1)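 o-CAPN1 or o-CAPN2 partially purified from sheep lung by hydrophobic and ion-exchange chromatography, diluted in 20 mM MOPS, 2 mM EGTA, 2 mM EDTA, 0.5% β-mercaptoethanol pH 7.5. Substrate 0.0005% BODIPY-FL casein in 10 mM CaCl2; inhibitor in DMSO (2% total).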
# [2] = Inhibition of ovine CAPN1; set-up: species or system Ovis aries; how it was run: as §1
# [3] = test system: Lens of camera-type eye; assay: Protection against calcium-induced cataract in ovine lens assessed as reduction in loss of transparency at 10 uM after 44 hrs relative to control; assay type: functional, tissue-based; conditions: Ovis aries
# [4] = target: T1, Calpain-2 catalytic subunit (Sus scrofa, UniProt P43367); assay: Inhibition of pig CAPN2
# T1 sequence (P43367 whole entry): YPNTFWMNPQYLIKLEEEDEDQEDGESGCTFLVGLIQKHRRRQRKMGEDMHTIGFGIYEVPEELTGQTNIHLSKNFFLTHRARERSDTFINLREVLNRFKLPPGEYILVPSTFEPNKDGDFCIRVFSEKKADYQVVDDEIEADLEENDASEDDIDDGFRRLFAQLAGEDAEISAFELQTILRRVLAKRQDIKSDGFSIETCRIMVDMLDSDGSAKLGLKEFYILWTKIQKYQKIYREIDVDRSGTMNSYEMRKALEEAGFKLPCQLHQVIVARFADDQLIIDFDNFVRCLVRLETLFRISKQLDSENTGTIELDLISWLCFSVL
# [5] = target: T2, Calpain-1 catalytic subunit (Sus scrofa, UniProt P35750)
# T2 sequence (P35750 whole entry): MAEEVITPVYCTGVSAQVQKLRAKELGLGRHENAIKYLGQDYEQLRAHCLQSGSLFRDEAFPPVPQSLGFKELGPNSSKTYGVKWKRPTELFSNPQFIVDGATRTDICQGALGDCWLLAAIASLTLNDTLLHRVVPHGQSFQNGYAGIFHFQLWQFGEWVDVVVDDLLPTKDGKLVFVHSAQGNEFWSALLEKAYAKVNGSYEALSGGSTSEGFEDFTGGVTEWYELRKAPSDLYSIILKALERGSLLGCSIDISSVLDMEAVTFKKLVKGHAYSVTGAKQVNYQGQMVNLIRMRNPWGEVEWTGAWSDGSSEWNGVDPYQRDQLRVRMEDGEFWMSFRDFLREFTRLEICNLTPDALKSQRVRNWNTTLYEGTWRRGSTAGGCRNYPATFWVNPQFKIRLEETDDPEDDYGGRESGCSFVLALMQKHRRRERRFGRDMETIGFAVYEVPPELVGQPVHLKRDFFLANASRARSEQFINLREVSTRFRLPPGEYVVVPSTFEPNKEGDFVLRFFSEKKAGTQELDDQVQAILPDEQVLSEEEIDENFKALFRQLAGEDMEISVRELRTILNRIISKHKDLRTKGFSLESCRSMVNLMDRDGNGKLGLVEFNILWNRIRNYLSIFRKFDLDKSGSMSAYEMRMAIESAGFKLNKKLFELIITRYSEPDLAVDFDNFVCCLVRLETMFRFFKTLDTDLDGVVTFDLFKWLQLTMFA
# [6] = target: T3, Calpain-2 catalytic subunit (Homo sapiens, UniProt P17655); assay: Inhibition of human CAPN2
# T3 sequence (P17655 whole entry): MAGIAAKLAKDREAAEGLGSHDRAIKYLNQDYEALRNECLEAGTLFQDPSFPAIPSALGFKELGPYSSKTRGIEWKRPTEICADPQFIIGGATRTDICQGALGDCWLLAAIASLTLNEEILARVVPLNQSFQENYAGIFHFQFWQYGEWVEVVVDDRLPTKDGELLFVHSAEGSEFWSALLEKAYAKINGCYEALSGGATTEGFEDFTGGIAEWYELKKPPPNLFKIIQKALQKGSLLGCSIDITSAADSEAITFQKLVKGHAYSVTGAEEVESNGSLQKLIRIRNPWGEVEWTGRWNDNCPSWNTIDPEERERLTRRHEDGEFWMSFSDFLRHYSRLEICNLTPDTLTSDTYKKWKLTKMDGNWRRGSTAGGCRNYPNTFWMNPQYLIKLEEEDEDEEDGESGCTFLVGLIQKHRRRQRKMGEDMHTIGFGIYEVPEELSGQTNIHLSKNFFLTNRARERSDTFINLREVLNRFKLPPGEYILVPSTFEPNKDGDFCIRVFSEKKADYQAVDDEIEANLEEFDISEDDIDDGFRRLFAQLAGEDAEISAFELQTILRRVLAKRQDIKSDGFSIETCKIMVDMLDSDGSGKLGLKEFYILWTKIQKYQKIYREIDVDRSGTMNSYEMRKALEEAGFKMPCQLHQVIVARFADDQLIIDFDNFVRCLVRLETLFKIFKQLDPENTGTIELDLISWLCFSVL
IC50 [1],IC50 [2],Compound,other results
100 nM,530 nM,CC(C)C[C@@H](C=O)NC(=O)[C@@H](NC(=O)c1cc(C=O)c[nH]1)C(C)C,
25 nM,290 nM,CC(C)C[C@@H](C=O)NC(=O)[C@@H](NC(=O)c1ccc(C=O)[nH]1)C(C)C,Activity [3]: Active
110 nM,340 nM,Cc1ccc(C(=O)N[C@H](C(=O)N[C@H](C=O)CC(C)C)C(C)C)[nH]1,
135 nM,790 nM,CC(C)C[C@@H](C=O)NC(=O)[C@@H](NC(=O)c1ccco1)C(C)C,
100 nM,680 nM,CC(C)C[C@@H](C=O)NC(=O)[C@@H](NC(=O)c1cccs1)C(C)C,
315 nM,650 nM,CC(C)C[C@@H](C=O)NC(=O)[C@@H](NC(=O)c1ccc[nH]1)C(C)C,

# Second part, the compound before the results:
Compound,IC50 [1],IC50 [2],other results
COC(=O)c1ccc(C(=O)N[C@H](C(=O)N[C@H](C=O)CC(C)C)C(C)C)[nH]1,140 nM,290 nM,
CC(C)C[C@@H](C=O)NC(=O)[C@@H](NS(=O)(=O)c1ccc(F)cc1)C(C)C,,,IC50 [4]: 78 nM; IC50 [5]: 7.5 nM
CC(C)[C@H](NC(=O)OCc1ccccc1)C(=O)N[C@H](C=O)Cc1ccccc1 (Cbz-Val-Phe-aldehyde),,,IC50 [6]: 350 nM
CC(C)C[C@@H](C=O)NC(=O)[C@@H](NC(=O)c1ccc(C=O)n1C)C(C)C,150 nM,150 nM,
CC(C)C[C@@H](C=O)NC(=O)[C@@H](NC(=O)c1ccc(C=O)o1)C(C)C,100 nM,960 nM,
CC(C)C[C@@H](C=O)NC(=O)[C@@H](NC(=O)c1ccc(C=O)s1)C(C)C,85 nM,440 nM,
